# TbHK1 inh – Trypanosoma brucei hexokinase 1 inhibitors, primary screen, biochemical, G6PDH-coupled NADH absorbance, MLSCN library | hit rate 0.11% among 220,000 | recombinant TbHK1, G6PDH-coupled NADH A340 | inhibition, % at 10 µM | AID 1430, 2008 | hexokinase 1 [Trypanosoma brucei];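 active = inhibition of 50% or more in the single-dose primary screen; inactive = inhibition below 50%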
# HKDC1 inhibitor – HKDC1 hexokinase inhibitors, primary screen, biochemical, fluorescence, uHTS; Q2TB90; recombinant HKDC1, G6PDH/diaphorase resazurin coupled fluorescence; inhibition, % at 20 µM; hit rate 0.16% among 340,000; AID 493160, 2011;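 active = inhibition above about 35% when tested at 20 µM, limit read from the data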;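 note: plate controls were DMSO wells with enzyme for no effect and DMSO wells lacking enzyme for full effect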
# Target sequence (Q2TB90 whole entry, looked up): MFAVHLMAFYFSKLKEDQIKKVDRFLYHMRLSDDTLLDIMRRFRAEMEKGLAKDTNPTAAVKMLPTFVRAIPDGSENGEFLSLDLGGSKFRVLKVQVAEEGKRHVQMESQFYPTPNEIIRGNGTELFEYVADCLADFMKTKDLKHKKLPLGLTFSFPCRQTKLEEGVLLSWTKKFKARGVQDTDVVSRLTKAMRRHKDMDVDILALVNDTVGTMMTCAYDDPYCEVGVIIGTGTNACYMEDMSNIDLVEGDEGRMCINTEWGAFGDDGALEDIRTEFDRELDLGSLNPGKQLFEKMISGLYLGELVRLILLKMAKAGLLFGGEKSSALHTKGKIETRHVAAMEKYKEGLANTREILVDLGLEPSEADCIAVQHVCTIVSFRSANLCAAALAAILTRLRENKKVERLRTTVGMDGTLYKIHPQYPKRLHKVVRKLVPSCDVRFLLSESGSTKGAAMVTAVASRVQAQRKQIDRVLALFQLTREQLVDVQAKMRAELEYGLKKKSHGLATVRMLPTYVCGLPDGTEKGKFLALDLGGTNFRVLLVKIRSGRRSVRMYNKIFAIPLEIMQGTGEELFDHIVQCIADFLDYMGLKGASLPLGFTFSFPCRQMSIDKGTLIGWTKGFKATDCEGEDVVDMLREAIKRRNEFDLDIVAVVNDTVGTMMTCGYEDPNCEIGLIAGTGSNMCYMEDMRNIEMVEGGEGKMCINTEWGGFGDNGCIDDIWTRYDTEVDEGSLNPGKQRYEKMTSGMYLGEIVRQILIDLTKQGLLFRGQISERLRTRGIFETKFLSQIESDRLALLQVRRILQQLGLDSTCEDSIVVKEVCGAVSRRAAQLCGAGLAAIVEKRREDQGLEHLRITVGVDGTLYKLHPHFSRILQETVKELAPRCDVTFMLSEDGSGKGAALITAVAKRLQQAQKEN
#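 Test system: Recombinant HKDC1 (HK5) hexokinase enzyme, produced in-house | Input: HKDC1 at 5 µg/mL | Buffer or medium: Tris pH 8.0 buffer with MgCl2, Tween-20, BSA, BME | Schedule: 90 min reaction incubation at room temperature, dark | Technique: Resazurin-to-resorufin fluorescence via G6PDH and diaphorase coupling, 525/613 nm | Controls: DMSO wells with and without enzyme mix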
# G6PDH counter – L. mesenteroides G6PDH inhibitors, counter-screen for G6PDH-coupled screening assays, biochemical, Leuconostoc mesenteroides enzyme | hit rate 0.12% among 200,000 | inhibition, % at 5 µM | Purified L. mesenteroides G6PDH, diaphorase/resazurin coupled fluorescence, 45 min | AID 1020, 2008 | glucose-6-phosphate dehydrogenase [Leuconostoc mesenteroides]; in the data active = inhibition above about 50%
# Diaph inh CS – diaphorase inhibitors and chemical oxidizers, primary screen, counter-screen for diaphorase-coupled primary assays, biochemical, uHTS, resorufin fluorescence; hit rate 0.69% among 190,000; diaphorase resazurin-to-resorufin fluorescence, NADH, 16 min; bacterial (C. kluyveri) enzyme, not human; inhibition, % at 20 µM; AID 1217, 2008;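 active = primary screen inhibition at 20 µM above a set limit, cut at about 50% in these data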;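 note: plate controls were DMSO with full reaction for no effect and wells lacking NADH for full effect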
#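 Test system: diaphorase enzyme from Clostridium kluyveri; amount: diaphorase at 0.14 U/mL in enzyme working solution; detection: fluorescence of resorufin formed from resazurin, Ex 544/Em 590 nm; times: reaction incubation of 16 min at room temperature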
# PfG6PD inh – PfG6PD enzyme inhibitors, primary screen, biochemical, fluorescence intensity, uHTS. inhibition, % at 20 µM. PfGluPho enzyme, NADPH resazurin-diaphorase fluorescence. hit rate 0.78% among 350,000;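 active = inhibition reaching at least a set limit at 20 µM in the primary screen, cut at about 59% in these data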;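 note: 0% = DMSO wells with substrate and 100% = DMSO wells lacking glucose-6-phosphate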
# PfGluPho conf – PfG6PD inhibitors, hit retest, confirmation, biochemical, fluorescence intensity, single concentration; AID 504753, 2011; hit rate 34% among 2,400; inhibition, % at 20 µM; recombinant PfGluPho, NADPH-diaphorase-resazurin fluorescence; shares compounds with PfG6PD inh;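 active = inhibition of at least 50% at 20 µM in any single replicate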;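 note: 0% = DMSO with substrate and 100% = DMSO lacking glucose-6-phosphate substrate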
# Diaphorase 10uM – diaphorase inhibitors and chemical oxidizers, confirmation, counter-screen for P. falciparum G6PD inhibitor project, biochemical, fluorescence intensity, 10 µM NADPH; inhibition, % at 20 µM; hit rate 39% among 820; shares compounds with PfG6PD inh; diaphorase-coupled resazurin reduction, NADPH 10 uM;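 active = average inhibition reaching 50% or more with the compound at 20 µM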;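 note: resorufin red fluorescence formed as diaphorase reduces resazurin using NADPH; 0% = DMSO with enzyme and 100% = DMSO without enzyme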
# Diaphorase 30uM – diaphorase inhibitors and chemical oxidizers, confirmation, counter-screen for P. falciparum G6PD inhibitor project, biochemical, fluorescence intensity, 30 µM NADPH; shares compounds with PfG6PD inh; Diaphorase/resazurin coupled assay, resorufin fluorescence; inhibition, % at 20 µM; hit rate 29% among 820;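 active = inhibition averaging 50% or more, tested at 20 µM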;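 note: 0% = DMSO with enzyme and 100% = DMSO wells lacking diaphorase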
# * marks the source's active call; other numbers are inactive results; · = no result shown. This is a sample that favours compounds with a hit; in the whole collection about 1.2% have one here.
SMILES,TbHK1 inh,HKDC1 inhibitor,G6PDH counter,Diaph inh CS,PfG6PD inh,PfGluPho conf,others
O=C(Nc1ccc(N2CCCC2)c(Cl)c1)c1ccc([N+](=O)[O-])cc1,-3.4,-11.5,-15.8,2.3,11.8,·,
Cc1nnsc1-c1c(C(=O)N2CCOCC2)c(C)nn1-c1ccc(Cl)cc1,-6.0,-0.6,·,·,-16.2,·,
CCOC(=O)C1(CCCc2ccccc2)CCN(C2CCN(C(C)=O)CC2)CC1,-5.2,-1.6,12.0,2.6,14.4,·,
Cc1cc(Nc2ccc(C)c(Cl)c2)nc(N2CCOCC2)n1,-4.8,-1.6,·,·,65.8*,7.6,
CC(C)C(c1nnnn1Cc1ccc(F)cc1)N1CCN(c2ccc(O)cc2)CC1 (stereo not drawn),8.0,-5.6,17.7,62.0*,63.7*,18.6,
O=C(/N=C1\NC(=O)C(F)(C(F)(F)F)S1)NC1CCCCC1 (stereo not drawn),·,-4.2,-9.2,24.3,73.4*,32.7,
CCNc1nc(NC(C)C)nc(NS(=O)(=O)c2ccc(Cl)cc2)n1,17.6,12.4,6.9,12.7,82.7*,55.1*,Diaphorase 10uM=62.7*;Diaphorase 30uM=46.8
Nc1ccc(C(=O)OCCCc2nc3cc4ccccc4cc3[nH]2)cc1,-10.6,-0.6,·,·,26.7,·,
CC(Nc1cc(N2CCCC2)ccc1[N+](=O)[O-])c1ccccc1 (stereo not drawn),-3.2,-3.9,13.8,19.2,11.5,·,
Cc1ccc2ccc(C(Nc3ccccn3)c3ccccc3)c(O)c2n1 (stereo not drawn),-2.0,-22.1,7.0,32.0,-16.4,·,
O=C1/C(=N\S(=O)(=O)c2cccs2)C([n+]2ccccc2)=C([O-])c2ccccc21,-27.8,9.9,·,·,65.1*,28.8,
CCOc1ccc(C(=O)NC(=S)Nc2ccccc2N2CCCCC2)cc1[N+](=O)[O-],4.9,7.6,9.3,5.5,-1.1,·,
CCn1c(SCC(=O)Nc2ccc(C)cc2)nnc1-c1cnccn1,·,0.3,·,·,67.8*,16.1,
CC(SCC(=O)Nc1ccccc1)c1nc2ccccc2c(=O)[nH]1 (stereo not drawn),·,4.4,·,·,60.4*,51.2*,Diaphorase 10uM=42.4;Diaphorase 30uM=36.4
COc1ccc(C)cc1Nc1nc(-c2c[nH]c3ccccc23)cs1,-9.0,-3.6,-25.8,17.8,60.1*,-8.3,
N#Cc1cn(CCCOc2ccccc2)c2ccccc12,9.8,5.8,3.6,10.7,61.0*,19.9,
CN(CC1CCCN(CCc2ccccc2F)C1)C(=O)c1cc2ccccc2o1 (stereo not drawn),·,·,·,·,14.4,·,
Cc1cccc(NC(=O)c2ccc(N(C)C3CCCCC3)c([N+](=O)[O-])c2)n1,1.6,2.6,-6.7,16.6,59.8*,-9.0,
O=C(O)CCCNc1cc(N2CCN(C(=O)c3ccco3)CC2)c2noc3c2c1C(=O)c1ccccc1-3,·,22.1,·,·,35.0,·,
C=CC[C@H](CC(=O)OC(C)(C)C)C(=O)OC[C@@H]1CCCN1C(=O)[C@H](CC=C)CC(=O)N[C@H](CO)Cc1ccccc1,·,1.4,·,·,-11.7,·,
Cc1ccc(/C=N/NC(=O)c2cccc(S(=O)(=O)Nc3ccccc3Cl)c2)s1,-25.2,-8.6,-12.0,19.6,93.8*,79.7*,Diaphorase 10uM=76.3*;Diaphorase 30uM=61.4*
CCCCOC(=O)C1=C(C)Nc2ncnn2C1c1ccc(OCC)c(OC)c1 (stereo not drawn),-0.4,-5.2,-5.2,18.6,61.6*,28.8,
CCc1ccc(NC(=O)CSc2nc(=O)n(CCN(C)C)c3c2CCCC3)cc1,·,-4.9,·,·,-7.5,·,
O=C(Nc1nc2ccccc2n1Cc1ccccc1)c1ccco1,2.6,-1.8,16.8,-0.1,79.8*,44.7,
COc1ccc(S(=O)(=O)N=C2C=C(C)C(=O)C(C)=C2)cc1,-7.1,10.9,20.9,34.8,22.8,·,
SMILES,TbHK1 inh,HKDC1 inhibitor,G6PDH counter,Diaph inh CS,PfG6PD inh,PfGluPho conf,others
COc1ccccc1OCCCn1cc(C#N)c2ccccc21,2.1,3.4,14.7,11.4,113.0*,69.2*,Diaphorase 10uM=64.6*;Diaphorase 30uM=57.7*
Nc1ccc(C(=O)O)c(O)c1,-1.4,7.2,12.3,21.8,27.9,·,
COc1ccc(Nc2cc(NCCCO)c([N+](=O)[O-])c3nonc23)cc1,·,10.5,·,·,-1.0,·,
Cc1cc(C(=O)NC(C)CCc2ccccc2)ccc1[N+](=O)[O-] (stereo not drawn),·,-4.0,·,·,12.1,·,
Cc1cccc(C(=O)NC(=S)NNC(=O)c2cccs2)c1,-19.2,-12.9,10.7,36.2,22.3,·,
O=C(CCSc1ccc(Br)cc1)c1ccc(O)cc1,·,0.2,·,·,-9.5,·,
O=[N+]([O-])c1ccc(O)c(/C=N/n2cnc3ccccc32)c1,-23.6,-4.4,-11.8,8.4,4.3,·,
CCn1c(SCC(=O)Nc2ccccc2OC)nnc1-c1cnccn1,4.4,-5.4,2.7,8.6,77.6*,52.8*,Diaphorase 10uM=43.2;Diaphorase 30uM=45.0
Cc1noc(C)c1CSCC(=O)Nc1nc(-c2ccc(F)c(F)c2)cs1,·,6.5,·,·,17.5,·,
COC(=O)c1sc(=S)n(-c2cccc(Cl)c2)c1N,-2.9,-14.7,5.8,16.2,72.5*,26.7,
CC(C(=O)c1ccccc1)n1cnc2ccccc2c1=O (stereo not drawn),0.3,-0.9,2.0,11.7,0.3,·,
Oc1ccc(NCc2ccc(OCc3ccccc3)cc2)cc1,·,9.7,·,·,66.1*,25.8,
C=CCSc1nnc(NC(=O)c2ccc3c(c2)OCCO3)s1,·,·,·,·,98.7*,30.7,
Cc1cc(OCC(=O)Nc2c(C(C)C)cccc2C(C)C)no1,·,·,·,·,19.7,·,
O=[N+]([O-])c1ccc(N2CCN(Cc3ccccc3)CC2)c2c1no[n+]2[O-],·,·,·,·,28.9,·,
O=S(=O)(Nc1ccc(Cl)cc1)c1ccc(N2CCOCC2)c(NC(=S)NCCN2CCOCC2)c1,3.2,-4.5,17.0,7.8,69.2*,63.1*,Diaphorase 10uM=-11.3;Diaphorase 30uM=-2.2
Cc1ccc(Cc2c(-c3ccc(C)cc3)nc3ccc(Cl)cn23)cc1,·,·,·,·,77.1*,-9.6,
Cc1ccc(/C=N/NC(=O)CSc2nc3ccccc3n2C)s1,-24.8,-0.7,9.4,6.5,117.1*,87.2*,Diaphorase 10uM=93.3*;Diaphorase 30uM=79.3*
Cc1cc(O)cc(C)c1Cl,·,-2.8,·,·,22.8,·,
Cc1nc2ccccn2c1-c1ccnn1S(=O)(=O)c1ccc(F)cc1,-20.9,-0.6,·,·,76.9*,55.6*,Diaphorase 10uM=43.7;Diaphorase 30uM=59.0*
Cc1ccc(Nc2cc(C)nc(N3CCOCC3)n2)cc1,0.9,0.5,-1.7,12.1,61.3*,11.8,
c1cncc(-c2nn3c(Cn4cnc5ccccc54)nnc3s2)c1,2.5,-14.5,27.4,21.3,64.7*,28.3,
